# pIC50: −log10 of the molar value.
# Species: Homo sapiens
# Assay: The inhibitory concentration for the inhibition of ADP-Triggered Blood Platelet Aggregation
# Type: functional
# Outline: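 Human citrated PRP from unmedicated healthy donors (200g, 10 min, rt spin); PPP from 1000g, 20 min. Serial dilutions in phosphate buffer pH 7.4 preincubated with PRP 30 min at rt, then ADP added. Aggregation followed 10 min at 37 °C, absorbance 595 nm every 30 s with shaking; buffer and PPP-only controls; AMP as positive control.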
row,pIC50,SMILES
1,4.40,Nc1ncnc2c1ncn2[C@@H]1O[C@H](COP(O)(=S)OCP(=O)(O)COP(O)(=S)OC[C@H]2O[C@@H](n3cnc4c(N)ncnc43)[C@H](O)[C@@H]2O)[C@@H](O)[C@H]1O (stereo partly specified)
2,4.12,Nc1ncnc2c1ncn2[C@@H]1O[C@H](COP(O)(=S)OC(C(=O)O)C(OP(O)(=S)OC[C@H]2O[C@@H](n3cnc4c(N)ncnc43)[C@H](O)[C@@H]2O)C(=O)O)[C@@H](O)[C@H]1O (stereo partly specified)
3,< 3.80,Nc1ncnc2c1ncn2[C@@H]1O[C@H](COP(O)(=S)OCC(OP(O)(O)=S)OP(O)(=S)OC[C@H]2O[C@@H](n3cnc4c(N)ncnc43)[C@H](O)[C@@H]2O)[C@@H](O)[C@H]1O (stereo partly specified)

# Further lines, the compound ahead of its results:
row,SMILES,pIC50
1,Nc1ncnc2c1ncn2[C@@H]1O[C@H](COP(=S)(S)OCP(=O)(O)COP(=S)(S)OC[C@H]2O[C@@H](n3cnc4c(N)ncnc43)[C@H](O)[C@@H]2O)[C@@H](O)[C@H]1O (stereo partly specified),5.00
2,Nc1ncnc2c1ncn2[C@@H]1O[C@H](COP(=O)(O)OCP(=O)(O)COP(=O)(O)OC[C@H]2O[C@@H](n3cnc4c(N)ncnc43)[C@H](O)[C@@H]2O)[C@@H](O)[C@H]1O,4.10
3,Nc1ncnc2c1ncn2[C@@H]1O[C@H](COP(O)(=S)OCP(=O)(O)COP(O)(O)=S)[C@@H](O)[C@H]1O (stereo partly specified),4.89
